Test results published in ChEMBL document CHEMBL2074314, “Involvement of human organic anion transporting polypeptide OATP-B (SLC21A9) in pH-dependent transport across intestinal apical membrane” (J Pharmacol Exp Ther, 2003).
Blank lines part the entries; values can stand above or below the compound they belong to.

Tests used:
[1] = molecular target: T1, OATP-B (SLCO2B1, OATP2B1) (Homo sapiens, UniProt O94956); experiment: TP_TRANSPORTER: inhibition of E1S uptake (E1S: 0.00476 uM, lactic acid: 10000 uM) in OATP-B-expressing HEK293 cells; format: functional, cell-based; design: scale not given: the % may be the effect or the level left; details: probe E1S (0.00476 uM), read-out: Activity
T1 sequence (O94956 whole entry): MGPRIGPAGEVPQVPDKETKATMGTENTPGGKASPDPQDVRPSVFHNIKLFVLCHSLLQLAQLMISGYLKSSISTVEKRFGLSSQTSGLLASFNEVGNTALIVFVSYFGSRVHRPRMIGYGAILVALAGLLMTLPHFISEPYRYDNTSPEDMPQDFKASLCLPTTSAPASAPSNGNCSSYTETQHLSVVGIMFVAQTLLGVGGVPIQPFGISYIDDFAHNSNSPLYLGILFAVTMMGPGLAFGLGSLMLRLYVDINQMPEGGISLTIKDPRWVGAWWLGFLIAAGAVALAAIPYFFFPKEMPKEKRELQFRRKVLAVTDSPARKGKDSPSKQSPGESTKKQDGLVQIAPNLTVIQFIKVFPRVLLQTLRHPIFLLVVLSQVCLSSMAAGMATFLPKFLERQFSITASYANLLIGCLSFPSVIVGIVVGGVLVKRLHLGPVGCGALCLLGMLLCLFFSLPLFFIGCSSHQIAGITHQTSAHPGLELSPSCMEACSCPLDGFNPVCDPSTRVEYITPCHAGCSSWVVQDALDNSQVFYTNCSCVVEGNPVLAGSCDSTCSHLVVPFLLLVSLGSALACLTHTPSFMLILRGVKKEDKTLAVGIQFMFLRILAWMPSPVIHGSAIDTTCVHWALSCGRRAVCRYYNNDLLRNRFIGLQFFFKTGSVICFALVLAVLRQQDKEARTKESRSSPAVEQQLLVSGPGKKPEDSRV
Summary of the method: (§1)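 HEK293 cells transfected with pcDNA3/OATP-B or empty vector (mock) by calcium phosphate, harvested 40-48 h later and suspended. Preincubated 20 min at 37°C at pH 7.4, then [3H]estrone-3-sulfate (4.76 nM) uptake for 10 min at 37°C in MES-buffered medium, pH 5.5. Cells separated by silicone oil centrifugal filtration and counted by scintillation. Mock-corrected uptake given as % of no-inhibitor control; mean ± S.E.M., n=3 or 4.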

[2] = molecular target: T1, OATP-B (SLCO2B1, OATP2B1); experiment: in vitro; details: HEK293 cells expressing OATP-B, probe E1S (0.00476 uM)
[3] = molecular target: T2, Solute carrier organic anion transporter family member 2B1 (Homo sapiens, UniProt O94956); experiment: TP_TRANSPORTER: uptake (pH 5.5) in OATP-B-expressing HEK293 cells; format: functional, cell-based; details: hek293, pH 5.5
T2 sequence (O94956 whole entry): T1 sequence (O94956 whole entry)

[4] = molecular target: T1, OATP-B (SLCO2B1, OATP2B1); experiment: in vitro; details: HEK293 cells expressing OATP-B, probe E1S (0.00476 uM); remark: listed apart in the source
[5] = molecular target: T1, OATP-B (SLCO2B1, OATP2B1); experiment: TP_TRANSPORTER: inhibition of E1S uptake (E1S: 0.00476 uM, phthalic acid: 10000 uM) in OATP-B-expressing HEK293 cells; format: functional, cell-based; design: scale not given: the % may be the effect or the level left; details: probe E1S (0.00476 uM), read-out: Activity; summary of the method: as §1
[6] = molecular target: T2, Solute carrier organic anion transporter family member 2B1; experiment: TP_TRANSPORTER: uptake (pH 7.4) in OATP-B-expressing HEK293 cells; format: functional, cell-based; details: hek293, pH 7.4
[7] = molecular target: T1, OATP-B (SLCO2B1, OATP2B1); experiment: TP_TRANSPORTER: inhibition of E1S uptake (E1S: 0.00476 uM, benzoic acid: 10000 uM) in OATP-B-expressing HEK293 cells; format: functional, cell-based; design: scale not given: the % may be the effect or the level left; details: probe E1S (0.00476 uM), read-out: Activity; summary of the method: as §1
[8] = molecular target: T1, OATP-B (SLCO2B1, OATP2B1); experiment: TP_TRANSPORTER: inhibition of E1S uptake (E1S: 0.00476 uM, citric acid: 10000 uM) in OATP-B-expressing HEK293 cells; format: functional, cell-based; design: scale not given: the % may be the effect or the level left; details: probe E1S (0.00476 uM), read-out: Activity; summary of the method: as §1
[9] = molecular target: T1, OATP-B (SLCO2B1, OATP2B1); experiment: TP_TRANSPORTER: inhibition of E1S uptake (E1S: 0.00476 uM, oxalic acid: 10000 uM) in OATP-B-expressing HEK293 cells; format: functional, cell-based; design: scale not given: the % may be the effect or the level left; details: probe E1S (0.00476 uM), read-out: Activity; summary of the method: as §1

- activity at 10000 uM [1]: 85.6%
SMILES: C[C@@H](O)C(=O)O [D-LACTIC ACID]

- activity at 10000 uM [2]: 86.1%
SMILES: CC(=O)O [ACETIC ACID]

- activity at 10000 uM [9]: 83.9%
SMILES: O=C(O)C(=O)O [OXALIC ACID]

More lines, now with the values behind:

SMILES: CC[C@H](C)C(=O)O[C@H]1C[C@H](O)C=C2C=C[C@H](C)[C@H](CC[C@@H](O)C[C@@H](O)CC(=O)O)[C@H]21 [PRAVASTATIN]
- Activity [3]: substrate [+]

SMILES: O=C(O)c1cccnc1 [NIACIN]
- activity at 10000 uM [4]: 59.7%

SMILES: O=C(O)c1ccccc1C(=O)O [PHTHALIC ACID]
- activity at 10000 uM [5]: 42.7%

SMILES: C[C@]12CC[C@@H]3c4ccc(OS(=O)(=O)O)cc4CC[C@H]3[C@@H]1CCC2=O [ESTRONE SULFURIC ACID]
- Activity [6]: substrate [+]

SMILES: O=C(O)c1ccccc1 [BENZOIC ACID]
- activity at 10000 uM [7]: 56.1%

SMILES: O=C(O)CC(O)(CC(=O)O)C(=O)O [CITRIC ACID]
- activity at 10000 uM [8]: 97.7%
